Source: paper PMC11170706 (ACS Omega, 2024)

Key:
[1] = test system: OSCC cell line SAS; test: MTT cell proliferation assay, SAS cells; assay type: cell-based, human; conditions: for IC50: Homo sapiens, 72 h, read-out: IC50 value (μM) SAS; for Selectivity index (SI) IC50 (HaCaT)/IC50 (SAS): ratio of IC50 in HaCaT to IC50 in SAS
[2] = test system: human normal cell line HaCaT; test: MTT cell proliferation assay, HaCaT cells; assay type: cell-based; conditions: 72 h, read-out: IC50 value (μM) HaCaT
In short: (§1)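 Human lines kept in DMEM with 10% FBS and 1% Pen-Strep at 37 °C, 5% CO2. 2 × 10^3 cells/well were seeded, grown 24 h, then exposed to test compound for 72 h (SAS and T.Tn: 0, 5, 10, 25, 50, 100 μM; HaCaT: 0, 10, 25, 50, 75, 100 μM). MTT (5 mg/mL stock) was added for 2 h, formazan dissolved in DMSO, and A570 read. Percentage proliferation was taken relative to untreated control. IC50 was read where the dose–response curve crosses 50%.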

[3] = test system: SAS cells; test: Annexin V-based flow cytometric analysis of apoptosis; assay type: cell-based, human; conditions: 48 h
In short: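 SAS cells were seeded at 2 × 10^5 per well, grown 24 h, then exposed to test compound for 48 h. Medium-borne and trypsinized cells were collected and washed three times in PBS. They were labelled with annexin V for 20 min, then PI for 10 min, and analysed by flow cytometry. Apoptosis was computed from quadrants Q2+Q4.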

[4] = test system: SAS cells; test: Wound-healing scratch assay; assay type: cell-based, human; conditions: 24 h
In short: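 SAS cells were seeded at 6 × 10^5 per well and grown to a monolayer. Cells were serum-starved in DMEM for 6 h to block proliferation, then scratched with a pipette tip and PBS-washed. Test compound was added and wounds were imaged at 0 and 24 h. Percentage wound area remaining is reported as mean ± SD, Student's t test, p < 0.05.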

[5] = test system: esophageal cancer cell line T.Tn; test: MTT cell proliferation assay, T.Tn cells; assay type: cell-based; conditions: Homo sapiens, 72 h, read-out: IC50 value (μM) T.Tn
In short: as §1

[6] = test system: SAS cells; test: Colony formation; assay type: cell-based, human; conditions: for inhibition at 10 µM: read-out: inhibition/reduction of colony formation
In short: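 SAS cells were seeded at 2 × 10^3 per well and attached for 24 h. Test compound (1–20 μM range) was given for 24 h, then replaced with fresh medium for 10 days of growth. Colonies were washed in PBS, fixed in 70% ethanol for 4 h at −20 °C, stained with 0.01% crystal violet and counted. Plating efficiency = colonies/cells plated × 100. Survival fraction = PE treated/PE control.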

[7] = test system: SAS cells; test: PI-RNase-based cell-cycle analysis; set-up: species or system human; conditions: 24 h, AA2 1-10 μM, AA3 5-20 μM, PI-RNase flow cytometry
In short: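 SAS cells were seeded at 2 × 10^5 per well, grown 24 h, then treated 24 h with test compound. Cells were trypsinized, PBS-washed and fixed overnight in 75% ethanol at −20 °C. They were stained with PI-RNase for 20 min in the dark and analysed by flow cytometry for the percentage of cells in each cycle phase.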

[8] = test system: Bcl-2, caspases, COX-2, MMP-9, survivin, VEGF, Akt/mTOR and STAT-3 in SAS cells; test: Western blot analysis of proteins involved in OSCC; assay type: cell-based, human; conditions: 24 h, AA2 2.5, 5, 10 μM, AA3 10, 15, 20 μM
In short: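 SAS cells were seeded at 4 × 10^5 per well, attached 24 h, then treated 24 h with test compound (0–20 μM). Lysis buffer: 20 mM HEPES, 250 mM NaCl, 2 mM EDTA, 0.1% Triton X-100, 1 mM DTT, protease inhibitors. Protein was quantified by Bradford and equal amounts run on 12% SDS-PAGE, then transferred to nitrocellulose. Blocking was 5% milk, primary antibody overnight at 4 °C, HRP secondary 2 h, ECL detection. α-Tubulin served as loading control.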

[9] = test system: SAS cells; test: PI-based flow cytometric analysis of cell death; set-up: species or system human; conditions: 48 h, PI staining
In short: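 After 24 h attachment, 2 × 10^5 SAS cells per well received test compound for 48 h. Floating cells from the medium were pooled with trypsinized cells and washed three times in PBS. The unfixed cells were resuspended in PBS with PI and analysed by flow cytometry, with percentage of dead cells recorded.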

SMILES	IC50 [1]	Selectivity index (SI) IC50 (HaCaT)/IC50 (SAS) [1]	IC50 [2]	apoptosis (percentage of apoptotic cells) ([3]; 5 μM)	apoptosis (percentage of apoptotic cells) ([3]; 10 μM)	wound area (initial gap) remaining ([4]; 5 μM)	wound area (initial gap) remaining ([4]; 10 μM)	IC50 [5]	inhibition at 10 µM ([6]; Homo sapiens)	effect on cell-cycle progression [7]	effect on Akt/mTOR and STAT-3 signaling pathways [8]	effect on Bcl-2 expression [8]	effect on caspase-3 and caspase-9 [8]	further results
O=c1[nH]cc(F)c(=O)[nH]1 [5-FU, 5-fluorouracil, reference compound]	3 µM	1.3	4 µM											
CC(C)=CCc1c(-c2cc(O)c(O)cc2O)oc2c3c(cc(O)c2c1=O)OC(C)(C)C=C3 [AA2, artonin E]	6 µM	12	72 µM	18%	22%	over 60%	over 75%	8 µM	> 90%	arrest of these cells in the S-phase	inhibition of the Akt/mTOR and STAT-3 signaling pathways	downregulation of Bcl-2	activation of caspase-3 and caspase-9 in a dose-dependent manner	apoptosis (percentage of apoptotic cells) ([3]; 2.5 μM): 8%; wound area (initial gap) remaining ([4]; 1 μM): approximately 25%; wound area (initial gap) remaining ([4]; 2.5 μM): 40%; inhibition at 5 µM ([6]; Homo sapiens, read-out: inhibition of colony formation): > 90%; reduction of colony formation ([6]; SAS cells, 2.5 μM, 24 h treatment, 10 days culture): over 50%; cell death ([9]; 10 μM): more than 80%
C=C(C)[C@H]1Cc2c(oc3c4c(cc(O)c3c2=O)OC(C)(C)C=C4)-c2c(O)cc(O)c(O)c21 [AA3, artobiloxanthone]	11 µM	6.4	70 µM	8%	18%	over 45%	over 60%	22 µM	> 80%	arrest of these cells in the S-phase	inhibition of the Akt/mTOR and STAT-3 signaling pathways	downregulation of Bcl-2	activation of caspase-3 and caspase-9 in a dose-dependent manner	apoptosis (percentage of apoptotic cells) ([3]; 15 μM): 26%; apoptosis (percentage of apoptotic cells) ([3]; 20 μM): 30%; wound area (initial gap) remaining ([4]; 15 μM): over 65%; wound area (initial gap) remaining ([4]; 20 μM): 90%; cell death ([9]; 20 μM): approximately 8%
